# Measured values reported in ChEMBL document CHEMBL3259701, “Siderophore receptor-mediated uptake of lactivicin analogues in gram-negative bacteria” (J Med Chem, 2014).
# Legend:
# Escherichia coli [1] = experiment: Antibacterial activity against Escherichia coli DH5alpha by CLSI broth microdilution method; assay type: functional; details: DH5[alpha]
# Escherichia coli [2] = experiment: Antibacterial activity against Escherichia coli DH5alpha harboring pUCP26 empty vector by CLSI broth microdilution method; assay type: functional; details: DH5[alpha]
# Escherichia coli [3] = experiment: Antibacterial activity against Escherichia coli DH5alpha expressing beta-lactamase SHV-5 by CLSI broth microdilution method; assay type: functional; details: DH5[alpha]
# Escherichia coli [4] = experiment: Antibacterial activity against Escherichia coli DH5alpha expressing beta-lactamase SHV-12 by CLSI broth microdilution method; assay type: functional; details: DH5[alpha]
# Escherichia coli [5] = experiment: Antibacterial activity against Escherichia coli DH5alpha expressing beta-lactamase TEM-1 by CLSI broth microdilution method; assay type: functional; details: DH5[alpha]
# Escherichia coli [6] = experiment: Antibacterial activity against Escherichia coli DH5alpha expressing beta-lactamase TEM-24 by CLSI broth microdilution method; assay type: functional; details: DH5[alpha]
# Escherichia coli [7] = experiment: Antibacterial activity against Escherichia coli DH5alpha expressing beta-lactamase CTX-M-15 by CLSI broth microdilution method; assay type: functional; details: DH5[alpha]
# Escherichia coli [8] = experiment: Antibacterial activity against Escherichia coli DH5alpha expressing beta-lactamase VIM-2 by CLSI broth microdilution method; assay type: functional; details: DH5[alpha]
# Escherichia coli [9] = experiment: Antibacterial activity against Escherichia coli DH5alpha expressing beta-lactamase NDM-1 by CLSI broth microdilution method; assay type: functional; details: DH5[alpha]
# Escherichia coli [10] = experiment: Antibacterial activity against Escherichia coli DH5alpha expressing beta-lactamase OXA-24/40 by CLSI broth microdilution method; assay type: functional; details: DH5[alpha]
# Escherichia coli [11] = experiment: Antibacterial activity against Escherichia coli DH5alpha expressing beta-lactamase OXA-58 by CLSI broth microdilution method; assay type: functional; details: DH5[alpha]
# Escherichia coli [12] = experiment: Antibacterial activity against Escherichia coli DH5alpha expressing beta-lactamase KPC-3 by CLSI broth microdilution method; assay type: functional; details: DH5[alpha]
# Escherichia coli [13] = experiment: Ratio of MIC for Escherichia coli DH5alpha expressing beta-lactamase OXA-24/40 to MIC for Escherichia coli DH5alpha harboring pUCP26 empty vector; assay type: functional, DH5[alpha]
# In short: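 Isogenic E. coli panel in which each strain was engineered to express a single common β-lactamase. MIC for the OXA-24/40 strain was divided by the MIC for the empty-vector control strain. MICs were obtained by CLSI broth microdilution.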
# Pseudomonas aeruginosa [14] = experiment: Antibacterial activity against Pseudomonas aeruginosa PAO1 by CLSI broth microdilution method; assay type: functional
# Pseudomonas aeruginosa [15] = experiment: Antibacterial activity against Pseudomonas aeruginosa 1091-05 by CLSI broth microdilution method; assay type: functional
# Klebsiella pneumoniae = experiment: Antibacterial activity against Klebsiella pneumoniae KP-3700 by CLSI broth microdilution method; assay type: functional
# Acinetobacter baumannii = experiment: Antibacterial activity against Acinetobacter baumannii AB-3167 by CLSI broth microdilution method; assay type: functional
# [16] = biological target: Penicillin-binding protein 1A (Pseudomonas aeruginosa PAO1, UniProt Q07806); experiment: Displacement of fluorescent Bocillin FL from N-terminal His tagged Pseudomonas aeruginosa PAO1 PBP1a (residues 36 to 822) expressed in Escherichia coli BL21 (Gold cells)
# Sequence of Penicillin-binding protein 1A (Q07806 whole entry, the tested form may be a part): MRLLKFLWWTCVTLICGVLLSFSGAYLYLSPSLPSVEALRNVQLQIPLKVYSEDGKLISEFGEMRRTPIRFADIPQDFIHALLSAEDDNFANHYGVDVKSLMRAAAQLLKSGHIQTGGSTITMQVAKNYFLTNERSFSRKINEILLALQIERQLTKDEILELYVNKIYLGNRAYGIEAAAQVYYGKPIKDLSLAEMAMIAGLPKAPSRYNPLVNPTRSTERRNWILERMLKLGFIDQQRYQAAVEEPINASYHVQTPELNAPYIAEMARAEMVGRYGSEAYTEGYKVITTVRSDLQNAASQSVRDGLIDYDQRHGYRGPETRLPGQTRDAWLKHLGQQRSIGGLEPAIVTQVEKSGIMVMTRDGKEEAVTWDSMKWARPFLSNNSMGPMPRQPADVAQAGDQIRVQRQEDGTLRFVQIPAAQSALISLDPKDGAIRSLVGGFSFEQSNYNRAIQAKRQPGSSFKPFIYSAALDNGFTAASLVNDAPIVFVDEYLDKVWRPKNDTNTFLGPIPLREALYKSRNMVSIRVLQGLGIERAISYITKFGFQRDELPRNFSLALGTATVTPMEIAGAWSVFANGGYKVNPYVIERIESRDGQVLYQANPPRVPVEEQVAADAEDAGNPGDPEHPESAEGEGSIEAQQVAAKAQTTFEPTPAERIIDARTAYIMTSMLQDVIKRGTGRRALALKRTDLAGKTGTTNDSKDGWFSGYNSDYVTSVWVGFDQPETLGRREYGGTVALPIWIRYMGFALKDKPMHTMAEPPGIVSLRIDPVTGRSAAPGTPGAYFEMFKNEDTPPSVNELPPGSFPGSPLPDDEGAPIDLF
# [17] = Displacement of fluorescent Bocillin FL from Pseudomonas aeruginosa PBP1b
# [18] = Displacement of fluorescent Bocillin FL from Pseudomonas aeruginosa PBP2
# [19] = Displacement of fluorescent Bocillin FL from Pseudomonas aeruginosa PBP3
# Escherichia coli [20] = experiment: Antibacterial activity against Escherichia coli EC-28 by CLSI broth microdilution method; assay type: functional
MIC (Pseudomonas aeruginosa [14]) [µg/mL],MIC (Pseudomonas aeruginosa [15]) [µg/mL],MIC (Klebsiella pneumoniae) [µg/mL],MIC (Acinetobacter baumannii) [µg/mL],IC50 [16] [nM],IC50 [17] [nM],IC50 [18] [nM],MIC (Escherichia coli [20]) [µg/mL],SMILES,MIC (Escherichia coli [1]) [µg/mL],MIC (Escherichia coli [3]) [µg/mL],MIC (Escherichia coli [4]) [µg/mL],MIC (Escherichia coli [5]) [µg/mL],MIC (Escherichia coli [6]) [µg/mL],MIC (Escherichia coli [7]) [µg/mL],MIC (Escherichia coli [8]) [µg/mL],MIC (Escherichia coli [9]) [µg/mL],MIC (Escherichia coli [10]) [µg/mL],MIC (Escherichia coli [11]) [µg/mL],MIC (Escherichia coli [12]) [µg/mL],IC50 [19] [nM],other results
,,,,,,,,CC1(C)[C@H](NC(=O)/C(=N\OCc2cc(=O)c(O)cn2O)c2csc(N)n2)C(=O)N1OS(=O)(=O)O,0.125,> 64,> 64,0.03,> 64,1,0.03,0.06,0.125,0.125,0.125,,MIC (Escherichia coli [2]): 0.125 µg/mL
> 64,> 64,> 64,> 64,110,2440,47100,> 64,CC(C)(O/N=C(\C(=O)N[C@H]1CON(C2(C(=O)O)C[C@@H](NC(=O)OCc3ccccc3)C(=O)O2)C1=O)c1csc(N)n1)C(=O)O (some centres undefined),,,,,,,,,,,,,
> 64,> 64,> 64,> 64,65,1740,33300,> 64,CC(C)(O/N=C(\C(=O)N[C@H]1CON(C2(C(=O)O)C[C@H](NC(=O)OCc3ccccc3)C(=O)O2)C1=O)c1csc(N)n1)C(=O)O (some centres undefined),,,,,,,,,,,,,
16,2,16,0.5,46,820,6410,1,CC(C)(O/N=C(\C(=O)N[C@H]1CON(C2(C(=O)O)C[C@@H](NC(=O)c3cc(=O)c(O)cn3O)C(=O)O2)C1=O)c1csc(N)n1)C(=O)O (some centres undefined),,,,,,,,,,,,65,
2,64,8,0.5,46,820,3700,1,CC(C)(O/N=C(\C(=O)N[C@H]1CON(C2(C(=O)O)C[C@H](NC(=O)c3cc(=O)c(O)cn3O)C(=O)O2)C1=O)c1csc(N)n1)C(=O)O (some centres undefined),,,,,,,,,,,,92,
,,,,,,,,CC[C@H](O)Cn1c(-c2cc(=O)c(O)c[nH]2)nn(S(=O)(=O)[N-]C(=O)N2C[C@H](NC(=O)/C(=N\OC(C)(C)C(=O)[O-])c3csc(N)n3)C2=O)c1=O.[Na+].[Na+],0.125,0.5,0.25,0.03,0.125,0.25,0.015,0.03,0.25,0.125,0.06,,MIC (Escherichia coli [2]): 0.125 µg/mL
,,,,,,,,CC1(C)S[C@@H]2[C@H](NC(=O)[C@H](N)c3ccccc3)C(=O)N2[C@H]1C(=O)O [AMPICILLIN],,> 64,> 64,> 64,> 64,> 64,> 64,> 64,32,> 64,64,,

SMILES,MIC (Pseudomonas aeruginosa [14]) [µg/mL],MIC (Pseudomonas aeruginosa [15]) [µg/mL],MIC (Klebsiella pneumoniae) [µg/mL],MIC (Acinetobacter baumannii) [µg/mL],IC50 [16] [nM],IC50 [17] [nM],IC50 [18] [nM],MIC (Escherichia coli [20]) [µg/mL],MIC (Escherichia coli [1]) [µg/mL],MIC (Escherichia coli [3]) [µg/mL],MIC (Escherichia coli [4]) [µg/mL],MIC (Escherichia coli [5]) [µg/mL],MIC (Escherichia coli [6]) [µg/mL],MIC (Escherichia coli [7]) [µg/mL],MIC (Escherichia coli [8]) [µg/mL],MIC (Escherichia coli [9]) [µg/mL],MIC (Escherichia coli [10]) [µg/mL],MIC (Escherichia coli [11]) [µg/mL],MIC (Escherichia coli [12]) [µg/mL],IC50 [19] [nM],other results
CC(C)(O/N=C(\C(=O)N[C@H]1CON(C2(C(=O)O)CCC(=O)O2)C1=O)c1csc(N)n1)C(=O)O (some centres undefined),32,32,4,32,46,1230,33300,,0.25,0.5,0.25,0.25,0.5,0.5,0.25,0.5,1,0.25,0.5,92,MIC (Escherichia coli [2]): 0.25 µg/mL; Ratio (Escherichia coli [13]): 4
Nc1nc(/C(=N/OCc2cc(=O)c(O)cn2O)C(=O)N[C@H]2CON(C3(C(=O)O)CCC(=O)O3)C2=O)cs1 (some centres undefined),8,4,32,0.5,46,2460,22200,2,1,32,16,1,4,4,0.5,1,1,1,1,140,MIC (Escherichia coli [2]): 0.5 µg/mL
C[C@H]1[C@H](NC(=O)/C(=N\OC(C)(C)C(=O)O)c2csc(N)n2)C(=O)N1S(=O)(=O)O [AZTREONAM],,,,,3340,2870,> 300000,,,,,,,,,,,,,8,
